Each structure is given as a SMILES string. The whole screen tested about 360,000 compounds, of which about 3,600 (1%) were called active. The sample as a whole holds a higher share of actives than the screen did. Unmarked numbers belong to inactive results.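 The calls were made as follows: active = activation above the mean activation of all test compounds in the run plus 3 SD (cut at about 38% in these data); inactive = the rest.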

Sequence of Trace amine-associated receptor 1 (Homo sapiens) (Q96RJ0 whole entry, looked up): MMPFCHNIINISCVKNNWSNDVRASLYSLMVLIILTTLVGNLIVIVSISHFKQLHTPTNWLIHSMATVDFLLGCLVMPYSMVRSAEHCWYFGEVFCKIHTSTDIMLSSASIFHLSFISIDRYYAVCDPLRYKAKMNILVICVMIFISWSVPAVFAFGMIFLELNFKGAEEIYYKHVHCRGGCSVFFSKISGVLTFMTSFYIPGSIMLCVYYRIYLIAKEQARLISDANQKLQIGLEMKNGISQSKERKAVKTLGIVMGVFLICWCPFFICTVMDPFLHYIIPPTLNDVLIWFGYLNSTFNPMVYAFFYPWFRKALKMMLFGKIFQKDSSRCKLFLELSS

The experiment has as its target Trace amine-associated receptor 1 (Homo sapiens) (UniProt Q96RJ0). The experiment can be described thus: activators of TAAR1 calcium mobilization – Fluo-8 calcium fluorescence, CHO RD-HGA16 cells, primary screen (AID 624467). Particulars: CHO RD-HGA16 TAAR1, Fluo-8 calcium fluorescence; at 3 µM; stronger effect = higher value. Summed up: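 Assay system: CHO-derived RD-HGA16 cells with stable Gα16 and human TAAR1; timing: 17-24 h seeding, 75 min 37 °C dye, 30 min RT; read-out: % activation from peak over basal fluorescence ratio, DMSO-to-PEA scaled; measured by: kinetic Fluo-8 calcium fluorescence; benchmarks: low control DMSO, high control PEA (EC100); doses: 3 µM single concentration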
Turning to `O=C1NC(=O)N(Cc2ccco2)C(=O)/C1=C\c1ccc(-c2ccc(F)cc2)o1`, the activation is 51.8% (active).

Consider `Cc1ccc(CN2CCCC(C(=O)c3ccc4c(c3)OCO4)C2)cc1C` (stereo not given), for which the activation is 5.3%.

As to `COc1ccc(NC(=O)N2CCC3(CC2)OCCO3)c(OC)c1`, the activation is 4.78%.

With `CCC(=NCCc1ccccc1)c1c(O)n(C2CCCCC2)c(=O)[nH]c1=O`, the activation was 82.8% (active).

`C[N+]12CN3CN(CN(C3)C1)C2`: the activation was 4.95%.

On to `CCCCC(=O)N/N=C/c1c(O)n(CC)c(=S)n(CC)c1=O`, for which the activation was 115% (active).

With `CC(Cc1ccccc1)NCCC(c1ccccc1)c1ccccc1` (stereo not given), the activation was 44.2% (active).

For `O=S(=O)(c1ccccc1)N1CCC2CCNC2C1` (stereo not given), the activation is 2.18%.

In the case of `CCN1CC2C3CCC(C)(O3)C2C1` (stereo not given), the activation is 1.68%.

As for `CC(CC(C#N)(c1ccccc1)c1ccccc1)N1CCCCC1` (stereo not given), the activation is 1.72%.

In the case of `O=C(CN1CCCC1=O)NCCc1ccccc1`, the activation is 38.6% (active).

As to `O=c1[nH]c2ccccc2n1C1CCN(C(c2ccnc3ccccc23)c2nnnn2Cc2ccccc2)CC1` (stereo not given), the activation was 40.5% (active).

Turning to `Cc1ccc2c(c1)=C/C(=C\c1c(O)[nH]c(=O)[nH]c1=O)C(=O)N=2`, the activation was 0.28%.

Consider `Cn1c(O)c(C=NCCCC(=O)O)c(=O)n(C)c1=O`, for which the activation was 1.16%.

`O=C(N/N=C/c1c(O)n(C2CC2)c(=S)[nH]c1=O)c1ccccc1Cl`: the activation was -1.25%.

`CCOc1cccc(=NC2CCCCC2)c2c(C)[nH]c(C)c12`: the activation was 2.88%.

`O=c1c2ccccc2nc(/C=C/c2ccco2)n1-c1ccccc1O`: the activation is 0.46%.

Regarding `Cc1cc(N2CCNC[C@@H]2C)ccc1N1CC[C@H](O)C1`, the activation is 0.68%.

With `CS(=O)(=O)N1CCC2CCNC2C1` (stereo not given), the activation is 2.13%.

As for `CC(=NC1CCN(Cc2ccccc2)CC1)c1c(O)n(C)c(=O)n(C)c1=O`, the activation was -0.62%.

`COc1ccc(-c2nn(CCC#N)cc2C(=O)O)cc1`: the activation was 0.78%.

For `O=c1[nH]c(=O)n(CCc2ccccc2)c(O)c1/C=N/N1CCOCC1`, the activation was 7.45%.

For `CCCCCCN=C(CC)c1c(O)n(CCCC)c(=O)[nH]c1=O`, the activation is 18.9%.

For the compound `S=C(NCCc1ccccc1)N1Cc2cc(N3CCOCC3)ccc2-n2nncc2C1`, the activation was 25.3%.

For the compound `CCOP(=O)(OCC)C(NC(=O)NC)C(N)=O` (stereo not given), the activation is 1.74%.

Regarding `COC(=O)COc1cc(C)cc2oc(=O)c3c(c12)CCCC3`, the activation was 15.7%.

With `CC(=O)c1c(O)n(C2CCCCCC2)c(=O)[nH]c1=O`, the activation is 2.62%.

For `NCC(O)c1ccc(O)cc1` (stereo not given), the activation is 80.5% (active).

Consider `c1ccc(CCNC2CCCCCC2)cc1`, for which the activation was 87.1% (active).

As to `Brc1ccc2c(c1)CNCc1cnnn1-2`, the activation was 2.44%.

In the case of `c1cc2c(cc1CCNC1CCCCCC1)OCO2`, the activation was 4.36%.

Take `CCC(C)NC1(c2ccccc2)CCCCC1` (stereo not given): the activation is 3.45%.

Regarding `Clc1ccc([C@@H]2CC3CCC2N3)cn1` (stereo not given in full), the activation is 0.89%.

`COc1ccc(Br)cc1CNCCc1cccc(Cl)c1`: the activation is 49.1% (active).

As to `Clc1ccc2nc3c(c(-c4ccccc4)c2c1)CNCC3`, the activation was 55% (active).

Turning to `COc1cc(OC)cc(C(=O)NCCN2CCC3(CC2)C(=O)NCN3c2ccccc2)c1`, the activation is 0.43%.

As to `COc1ccc(CNCCc2ccc3c(c2)OCO3)c(OC)c1OC`, the activation is 2.45%.

Turning to `CC12CN3CC(C)(CN(C1)C3c1cccs1)C2` (stereo not given), the activation is 8.25%.

In the case of `O=C1CC(=O)N(Cc2ccccc2)C(=O)N1CCCCCCN1C(=O)CC(=O)N(Cc2ccccc2)C1=O`, the activation was 1.5%.

In the case of `COc1cc(C(=O)N2Cc3ccc(Br)cc3-n3nncc3C2)cc(OC)c1OC`, the activation is 1.8%.

With `CCC(=O)OC(Cc1ccccc1)(c1ccccc1)C(C)CN(C)C` (stereo not given), the activation was 1.23%.

Turning to `COc1ccc(-n2nnnc2C(c2cccc3ccccc23)N2CCC(n3c(=O)[nH]c4ccccc43)CC2)cc1` (stereo not given), the activation was 3.04%.

Turning to `CCN(CC)C(=O)c1ccc(NC(=O)c2cc(-n3cnnc3)ccc2Cl)cc1`, the activation is 8.2%.

On to `COc1ccc(CNCCc2c[nH]c3ccccc23)cc1OC`, for which the activation is 1.21%.

As for `O=c1[nH]c2ccccc2n1C1CCN(C(c2ccccc2)c2nnnn2Cc2ccccc2)CC1` (stereo not given), the activation was 10.1%.

`c1ccc2sc(N3CCNCC3)nc2c1`: the activation is 10.3%.

Consider `Cc1cccc(N2C(=O)NC(=O)/C(=C\c3cnn(-c4ccccc4)c3)C2=O)c1`, for which the activation was 44.9% (active).

Take `CC(Cc1ccccc1)NC=O` (stereo not given): the activation is 68.4% (active).

Turning to `CCN(CC)C(=O)[C@@H]1C=C2c3cccc4[nH]c(Br)c(c34)C[C@H]2N(C)C1`, the activation was 0.25%.

With `CC(C)CN1Cc2cc(N3CCCCC3)ccc2-n2nncc2C1`, the activation is -1.61%.

In the case of `COc1cccc(OC)c1C(=O)NC(=S)N1C[C@H]2C[C@H](C1)c1cccc(=O)n1C2`, the activation was 4.06%.

As to `COc1ccc2c(c1)[C@@]13CCCCC1[C@@H](C2)NCC3` (stereo not given in full), the activation was 4.44%.

`CC(=NCc1ccc2c(c1)OCO2)c1c(O)[nH]c(=O)[nH]c1=O`: the activation was 4.1%.

Consider `CC(=O)Nc1ccc(C(=O)C(Cc2ccccc2)N(C)C)cc1` (stereo not given), for which the activation is 5.99%.

For `c1ccc(C(CN2CCCCC2)c2ccccc2)cc1`, the activation was 5.89%.

`CCCCC(=O)N/N=C/c1c(O)n(CCC2=CCCCC2)c(=O)[nH]c1=O`: the activation is 3.56%.

As for `C[C@]12CCC3C(CC[C@H]4[C@H](O)[C@H](O)CC[C@]34C)C1CCC2=O` (stereo not given in full), the activation was 4.54%.

Consider `OC(CNC1CCCCC1)c1ccccc1` (stereo not given), for which the activation is 0.51%.

Take `CNC(=S)N/N=C1\C2CN3CCN(C2)CC1(c1ccccc1)C3`: the activation was 2.42%.

Take `CCOC(=O)C1SC2(C(F)(F)C(F)F)CC1(O)c1c(c(OC)c3occc3c1OC)O2` (stereo not given): the activation was 2.66%.

The values above are taken from PubChem BioAssay AID624467 (The Scripps Research Institute Molecular Screening Center, 2012).
